Consider 22 molecules from ChEMBL document CHEMBL1909594, “Synthesis of polyfunctionalized piperidone oxime ethers and their cytotoxicity on HeLa cells” (Bioorg Med Chem Lett, 2011).

Activity calls are given as the source filed them. No cut-off for these calls is given here.

Assay [1] relates to HeLa. As to the kind of experiment: cells. The class given is functional, cell-based. The settings on record: Homo sapiens, 24 h.
Assay [2] has as its system HeLa. In words: Induction of apoptosis in human HeLa cells assessed as deformed nucleus/cytoplasm consistency at 25 uM after 24 hrs using Hoechst staining method. In kind it is functional, cell-based. Summed up: (§1)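 HeLa cells at 1 × 10⁴ cells/well in 96-well plates, in three replicates, were treated and incubated overnight at 37 °C. Cells were washed twice with PBS and fixed in 4% paraformaldehyde in PBS for one day. They were stained with 1 µg/mL Hoechst 33342 for 20 min at room temperature. Nuclei were imaged by fluorescence microscopy at 360/470 nm excitation/emission.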

Assay [3] relates to HeLa. In words: Induction of apoptosis in human HeLa cells assessed as fragmentation of nucleus at 25 uM after 24 hrs using Hoechst staining method. In kind it is functional, cell-based. Summed up:
as §1

Assay [4] has as its system HeLa. As to the kind of experiment: Induction of apoptosis in human HeLa cells assessed as chromosomal fragmentation at 25 uM after 24 hrs using Hoechst staining method. In kind it is functional, cell-based. In short, it runs like this: as §1
Assay [5] concerns HeLa. As to the kind of experiment: Induction of apoptosis in human HeLa cells assessed as chromosomal condensation at 25 uM after 24 hrs using Hoechst staining method. The class given is functional, cell-based. In short, it runs like this:
as §1

Assay [6] deals with HeLa. As to the kind of experiment: Ratio of camptothecin IC50 to compound IC50 for human HeLa cells. In kind it is functional.
Assay [7] concerns HeLa. In words: Induction of apoptosis in human HeLa cells assessed as cytoplasm content release at 25 uM after 24 hrs using Hoechst staining method. The class given is functional, cell-based. To be noted: in the assay text read “by phase contrast microscopy” for “using Hoechst staining method”. Summed up: (§2)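 HeLa cells (ATCC) were grown in DMEM with 10% heat-inactivated FBS plus penicillin/streptomycin at 37 °C under 5% CO₂. Cells at 1 × 10⁵/well were exposed to compound for 24 h. Morphology changes were then examined by phase-contrast light microscopy against untreated cells.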

Assay [8] relates to HeLa. In words: Induction of apoptosis in human HeLa cells assessed as blebbing of cellular membrane at 25 uM after 24 hrs using Hoechst staining method. The class given is functional, cell-based. To be noted: in the assay text read “by phase contrast microscopy” for “using Hoechst staining method”. Summed up:
as §2

Assay [9] has as its system HeLa. As to the kind of experiment: Induction of apoptosis in human HeLa cells assessed as margination of chromation into horseshoe shaped structure at 25 uM after 24 hrs using Hoechst staining method. The class given is functional, cell-based. Summed up: as §1
The subject of assay [10] is HeLa. As to the kind of experiment: Induction of apoptosis in human HeLa cells assessed as formation of apoptotic bodies at 25 uM after 24 hrs using Hoechst staining method. The class given is functional, cell-based. Summed up: as §1
Assay [11] has as its system HeLa. In words: Induction of apoptosis in human HeLa cells assessed as cell membrane rupture at 25 uM after 24 hrs using Hoechst staining method. The settings on record: in the assay text read “by phase contrast microscopy” for “using Hoechst staining method”. The class given is functional, cell-based. In short, it runs like this: as §2

Consider `CO/N=C1\C[C@@H](c2ccc(C)cc2)N(C)[C@@H](c2ccc(C)cc2)[C@@H]1C`, for which the IC50 (in general, the concentration that inhibits the measured activity by half) with HeLa [1] was 47.7 µM. The molecule `CO/N=C1\C[C@@H](c2ccccc2)N[C@@H](c2ccccc2)[C@@H]1C` (relative stereo) yielded a 50% inhibitory concentration (IC50) in the assay on HeLa [1] of 113 µM. With `CO/N=C1\C[C@@H](c2ccc(OC)cc2)N[C@@H](c2ccc(OC)cc2)[C@@H]1C`, the IC50 in the assay with HeLa [1] came out at 154 µM. Same read-out and setting: the value for `CC[C@@]1(O)C(=O)OCc2c1cc1n(c2=O)Cc2cc3ccccc3nc2-1` [CAMPTOTHECIN] was 8.93 µM; that for `CO/N=C1\C[C@@H](c2ccccc2)N[C@@H](c2ccccc2)C1` (relative stereo) was 121 µM. The molecule `CO/N=C1\C[C@@H](c2ccc(F)cc2)N[C@@H](c2ccc(F)cc2)[C@@H]1C` gave an IC50 in the assay with HeLa [1] of 49.2 µM.

`COc1cc([C@@H]2c3cc4c(cc3[C@@H](O[C@@H]3O[C@@H]5CO[C@@H](C)O[C@H]5[C@H](O)[C@H]3O)[C@H]3COC(=O)[C@H]23)OCO4)cc(OC)c1O` [ETOPOSIDE] registered a concentration for half-maximal inhibition (IC50) in the assay on HeLa [1] of 23.3 µM. On the same count and under the same terms, to `CO/N=C1\C[C@@H](c2ccc(F)cc2)N(C)[C@@H](c2ccc(F)cc2)[C@@H]1C` belongs 40.7 µM; to `CO/N=C1/[C@@H](C)[C@H](c2ccc(C(C)C)cc2)N[C@H](c2ccc(C(C)C)cc2)[C@H]1C`, 51 µM; to `CO/N=C1\C[C@@H](c2ccccc2)N[C@@H](c2ccccc2)[C@@H]1C(C)C`, 49.5 µM. In the assay on HeLa [1], `CO/N=C1/[C@@H](C)[C@H](c2ccc(C)cc2)N[C@H](c2ccc(C)cc2)[C@H]1C` registered an IC50 of 54.9 µM. For `CO/N=C1\C[C@@H](c2cccc(F)c2)N[C@@H](c2cccc(F)c2)[C@@H]1C`, the half-inhibitory concentration (IC50) in the assay on HeLa [1] came out at 38.4 µM. This IC50 and that of the molecule before are within 1.5-fold of each other. The same measure, in the same setting: the value for `CCOc1ccc([C@H]2N[C@@H](c3ccc(OCC)cc3)[C@H](C)/C(=N/OC)[C@@H]2C)cc1` was 98 µM; that for `CO/N=C1\C[C@@H](c2ccc(OC)cc2)N(C)[C@@H](c2ccc(OC)cc2)[C@@H]1C` was 80.6 µM; that for `CO/N=C1\C[C@@H](c2ccc(C)cc2)N[C@@H](c2ccc(C)cc2)[C@@H]1C` was 81.6 µM. In the case of `CO/N=C1/[C@@H](C)[C@H](c2ccc(OC)cc2)N[C@H](c2ccc(OC)cc2)[C@H]1C`, in the assay with HeLa [1], the IC50 was found to be 93.9 µM. Regarding `CO/N=C1/[C@@H](C)[C@H](c2cccc(F)c2)N[C@H](c2cccc(F)c2)[C@H]1C`, half-maximal inhibition in the assay on HeLa [1] (IC50) was put at 37.9 µM.

As for `CO/N=C1\C[C@@H](c2ccc(Cl)cc2)N(C)[C@@H](c2ccc(Cl)cc2)[C@@H]1C`, in the assay on HeLa [1], half-maximal inhibition (IC50) was put at 36.3 µM. As for `CC[C@@H]1/C(=N/OC)C[C@@H](c2ccccc2)N(C)[C@H]1c1ccccc1`, in the assay on HeLa [1], the IC50 is 41.7 µM. In the case of `CO/N=C1\C[C@@H](c2ccc(Cl)cc2)N[C@@H](c2ccc(Cl)cc2)[C@@H]1C` (relative stereo), in the assay with HeLa [1], the IC50 stood at 49 µM. With `CO/N=C1\C[C@@H](c2ccc(Br)cc2)N[C@@H](c2ccc(Br)cc2)[C@@H]1C` (relative stereo), the result in the assay with HeLa [2], in the assay on HeLa [3], in the assay with HeLa [4], with HeLa [5], in the assay on HeLa [7] and in the assay on HeLa [8] was Active. The outcome in the assay with HeLa [9], in the assay on HeLa [10] and in the assay with HeLa [11] was Active. Besides, the IC50 with HeLa [1] turned out to be 25 µM. The “Ratio IC50” value with HeLa [6] worked out at 3. The molecule `CC[C@@H]1/C(=N/OC)C[C@@H](c2ccccc2)N[C@H]1c1ccccc1` showed an IC50 with HeLa [1] of 57.3 µM.
